From ChEMBL document CHEMBL1145153, “Discovery of potent anilide inhibitors against the severe acute respiratory syndrome 3CL protease” (J Med Chem, 2005)
*1 amine or outer side, *2 acyl side, *3 side chain or, on linkers, in order; H or OH if unused. Where a SMILES comes first, the peptide text is derived from it. [ ]: non-standard residue; d: D form. The star is where a group is joined. ξ: configuration not given here. NH(2-Cl-4-NO2-phenyl) = O=[N+]([O-])c1ccc(N*)c(Cl)c1; Phe(4-F) = N[C@@H](Cc1ccc(F)cc1)C(=O)O; Thr(3ξ) = CC(O)[C@H](N)C(=O)O; Morpholide = C1CN(*)CCO1; Cbz = O=C(OCc1ccccc1)*; CO = O=C([*:1])[*:2]; Piv = CC(C)(C)C(=O)*; Propionyl = CCC(=O)*; Bz = O=C(c1ccccc1)*; X1 = CC1CCN(*)O1

Legend:
[1] = Concentration required to inhibit SARS-CoV 3CL protease catalyzed cleavage of fluorogenic peptide Dabcyl-KTSAVLQSGFRKME-Edans by 50%
Procedure, shortened: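 Purified enzyme (stock held in 12 mM Tris-HCl pH 7.5, 120 mM NaCl, 0.1 mM EDTA, 1 mM DTT, 7.5 mM β-ME) at 50 nM with 6 μM substrate in 20 mM Bis-Tris pH 7.0. Cleavage followed as fluorescence increase, excitation 355 nm, emission 538 nm. IC50 taken from initial velocities plotted against inhibitor concentration.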

[2] = Inhibitory constant against SARS-CoV 3CL protease catalyzed cleavage of fluorogenic peptide Dabcyl-KTSAVLQSGFRKME-Edans
Procedure, shortened: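 Fluorometric cleavage assay in 20 mM Bis-Tris pH 7.0, excitation 355 nm, emission 538 nm. Enzyme stock held in 12 mM Tris-HCl pH 7.5 with NaCl, EDTA, DTT and β-ME. Initial rates measured at two fixed inhibitor concentrations across various substrate concentrations. Ki derived using double-reciprocal plots of rate versus substrate concentration.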

Structure (SMILES): CC(C)C[C@H](NC(=O)[C@@H](NC(=O)c1cccs1)C(C)C)C(=O)N[C@@H](Cc1ccccc1)C(=O)Nc1ccc([N+](=O)[O-])cc1Cl
- IC50 [1]: 5 µM
- Ki [2]: 2.29 µM

Structure (SMILES): CC(C)C[C@H](CC(=O)[C@@H](NC(=O)c1cccs1)C(C)C)C(=O)N[C@@H](Cc1ccccc1)C(=O)Nc1ccc([N+](=O)[O-])cc1Cl
- IC50 [1]: 22 µM

Structure (SMILES): CC(C)[C@H](NC(=O)c1ccccc1)C(=O)N[C@@H](Cc1ccc(F)cc1)C(=O)N[C@H](C(=O)N[C@@H](Cc1ccccc1)C(=O)Nc1ccc([N+](=O)[O-])cc1Cl)C(C)O (stereo not given in full) (Bz-V[Phe(4-F)][Thr(3ξ)]F-{NH(2-Cl-4-NO2-phenyl)})
- IC50 [1]: 2 µM

Structure (SMILES): O=C(N[C@@H](Cc1ccccc1)C(=O)Nc1ccc([N+](=O)[O-])cc1Cl)c1ccc([N+](=O)[O-])cc1
- IC50 [1]: > 10 µM

Structure (SMILES): CN(C)c1ccc(C(=O)N[C@@H](Cc2ccccc2)C(=O)Nc2ccccc2Cl)cc1
- IC50 [1]: > 10 µM

Structure (SMILES): CCC(=O)N[C@H](C(=O)C[C@@H](CC(C)C)C(=O)N[C@@H](Cc1ccccc1)C(=O)Nc1ccc([N+](=O)[O-])cc1Cl)C(C)C
- IC50 [1]: 27 µM

Structure (SMILES): O=C(Nc1ccc([N+](=O)[O-])cc1Cl)c1cc(Cl)ccc1O [NICLOSAMIDE]
- IC50 [1]: > 10 µM

Structure (SMILES): O=C(CCC(=O)N[C@@H](Cc1ccccc1)C(=O)Nc1ccc([N+](=O)[O-])cc1Cl)NC(Cc1ccccc1)C(=O)Nc1ccc([N+](=O)[O-])cc1Cl (stereo not given in full)
- IC50 [1]: > 50 µM

Structure (SMILES): CN(C)c1ccc(C(=O)N[C@@H](Cc2ccccc2)C(=O)Nc2ccc([N+](=O)[O-])cc2)cc1
- IC50 [1]: > 10 µM

Structure (SMILES): CC1CCN(C(=O)N[C@H](C(=O)N[C@@H](Cc2ccccc2)C(=O)N[C@@H](Cc2ccccc2)C(=O)Nc2ccc([N+](=O)[O-])cc2Cl)C(C)C)O1 (stereo not given in full)
- IC50 [1]: 7 µM
- Ki [2]: 2.9 µM

Structure (SMILES): CCCC(=O)N[C@H](C(=O)N[C@@H](CC(C)C)C(=O)N[C@@H](Cc1ccccc1)C(=O)Nc1ccc([N+](=O)[O-])cc1Cl)C(C)C
- IC50 [1]: 7 µM

Structure (SMILES): CC(C)[C@H](NC(=O)OCc1ccccc1)C(=O)N[C@@H](Cc1ccccc1)C(=O)N[C@H](C(=O)N[C@@H](Cc1ccccc1)C(=O)Nc1ccc([N+](=O)[O-])cc1Cl)C(C)O (stereo not given in full) (Cbz-VF[Thr(3ξ)]F-{NH(2-Cl-4-NO2-phenyl)})
- IC50 [1]: 6 µM
- Ki [2]: 1.51 µM

Structure (SMILES): CN(C)c1ccc(C(=O)N[C@@H](Cc2ccccc2)C(=O)Nc2ccccc2)cc1
- IC50 [1]: > 10 µM

Structure (SMILES): CN(C)c1ccc(C(=O)N[C@@H](Cc2ccccc2)C(=O)Nc2ccc([N+](=O)[O-])cc2Cl)cc1
- IC50 [1]: 0.06 µM
- Ki [2]: 0.03 µM

Structure (SMILES): CCC(=O)N[C@H](C(=O)N[C@@H](Cc1ccc(F)cc1)C(=O)N[C@H](C(=O)N[C@@H](Cc1ccccc1)C(=O)Nc1ccc([N+](=O)[O-])cc1Cl)C(C)O)C(C)C (stereo not given in full) (Propionyl-V[Phe(4-F)][Thr(3ξ)]F-{NH(2-Cl-4-NO2-phenyl)})
- IC50 [1]: 5 µM

Structure (SMILES): CC(C)C[C@H](NC(=O)[C@@H](NC(=O)c1ccccc1)C(C)C)C(=O)N[C@@H](Cc1ccccc1)C(=O)Nc1ccc([N+](=O)[O-])cc1Cl
- IC50 [1]: 4 µM

Structure (SMILES): O=C(/C=C/c1c[nH]c2ccccc12)N[C@@H](Cc1ccccc1)C(=O)Nc1ccc([N+](=O)[O-])cc1Cl
- IC50 [1]: 3 µM

Structure (SMILES): CC(O)[C@H](NC(=O)CCC(=O)N[C@H](C(=O)N[C@@H](Cc1ccccc1)C(=O)Nc1ccc([N+](=O)[O-])cc1Cl)C(C)O)C(=O)NC(Cc1ccccc1)C(=O)Nc1ccc([N+](=O)[O-])cc1Cl (stereo not given in full)
- IC50 [1]: 2 µM

Structure (SMILES): CCC(=O)N[C@H](C(=O)N[C@@H](CC(C)C)C(=O)N[C@H](C(=O)N[C@@H](Cc1ccccc1)C(=O)Nc1ccc([N+](=O)[O-])cc1Cl)C(C)O)C(C)C (stereo not given in full) (Propionyl-VL[Thr(3ξ)]F-{NH(2-Cl-4-NO2-phenyl)})
- IC50 [1]: 7 µM

Structure (SMILES): O=C(C[C@H](O)C(=O)N[C@@H](Cc1ccccc1)C(=O)Nc1ccc([N+](=O)[O-])cc1Cl)NC(Cc1ccccc1)C(=O)Nc1ccc([N+](=O)[O-])cc1Cl (stereo not given in full)
- IC50 [1]: 4 µM
- Ki [2]: 3.1 µM

Structure (SMILES): O=C(N[C@@H](Cc1ccccc1)C(=O)Nc1ccc([N+](=O)[O-])cc1Cl)c1ccccc1
- IC50 [1]: > 10 µM

Structure (SMILES): CC(C)[C@H](NC(=O)c1cccs1)C(=O)C[C@@H](Cc1ccccc1)C(=O)N[C@@H](Cc1ccccc1)C(=O)Nc1ccc([N+](=O)[O-])cc1Cl
- IC50 [1]: 16 µM

Structure (SMILES): CC(C)C[C@H](NC(=O)[C@@H](NC(=O)N1CCOCC1)C(C)C)C(=O)N[C@H](C(=O)N[C@@H](Cc1ccccc1)C(=O)Nc1ccc([N+](=O)[O-])cc1Cl)C(C)O (stereo not given in full) ({Morpholide-CO}-VL[Thr(3ξ)]F-{NH(2-Cl-4-NO2-phenyl)})
- IC50 [1]: 16 µM

Structure (SMILES): Nc1ccc(C(=O)N[C@@H](Cc2ccccc2)C(=O)Nc2ccc([N+](=O)[O-])cc2Cl)cc1N
- IC50 [1]: 2 µM

Structure (SMILES): CC(C)C[C@H](CC(=O)[C@@H](NC(=O)N1CCOCC1)C(C)C)C(=O)N[C@@H](Cc1ccccc1)C(=O)Nc1ccc([N+](=O)[O-])cc1Cl
- IC50 [1]: 29 µM

Structure (SMILES): CC(C)C[C@H](NC(=O)[C@@H](NC(=O)OC(C)(C)C)C(C)C)C(=O)N[C@@H](Cc1ccccc1)C(=O)Nc1ccc([N+](=O)[O-])cc1Cl
- IC50 [1]: > 10 µM

Structure (SMILES): CC(C)C[C@H](NC(=O)[C@@H](NC(=O)N1CCOCC1)C(C)C)C(=O)N[C@@H](Cc1ccccc1)C(=O)Nc1ccc([N+](=O)[O-])cc1Cl
- IC50 [1]: 19 µM

Structure (SMILES): CCCCCCCCCCCCCCC(Br)C(=O)N[C@@H](Cc1ccccc1)C(=O)Nc1ccc([N+](=O)[O-])cc1Cl (stereo not given in full)
- IC50 [1]: 3 µM

Structure (SMILES): CC(C)C[C@H](CC(=O)[C@@H](NC(=O)c1ccccc1)C(C)C)C(=O)N[C@@H](Cc1ccccc1)C(=O)Nc1ccc([N+](=O)[O-])cc1Cl
- IC50 [1]: 21 µM

Structure (SMILES): O=C(Nc1ccc([N+](=O)[O-])cc1Cl)C(Cc1ccccc1)NC(=O)[C@H](O)[C@@H](O)C(=O)N[C@@H](Cc1ccccc1)C(=O)Nc1ccc([N+](=O)[O-])cc1Cl (stereo not given in full)
- IC50 [1]: 5 µM

Structure (SMILES): CC(C)C[C@H](CC(=O)[C@@H](NC(=O)OC(C)(C)C)C(C)C)C(=O)N[C@@H](Cc1ccccc1)C(=O)Nc1ccc([N+](=O)[O-])cc1Cl
- IC50 [1]: 19 µM

Structure (SMILES): CC(C)[C@H](NC(=O)C(C)(C)C)C(=O)N[C@@H](Cc1ccccc1)C(=O)N[C@H](C(=O)N[C@@H](Cc1ccccc1)C(=O)Nc1ccc([N+](=O)[O-])cc1Cl)C(C)O (stereo not given in full) (Piv-VF[Thr(3ξ)]F-{NH(2-Cl-4-NO2-phenyl)})
- IC50 [1]: 2 µM

Structure (SMILES): CC(O)[C@H](NC(=O)C[C@@H](O)C(=O)N[C@H](C(=O)N[C@@H](Cc1ccccc1)C(=O)Nc1ccc([N+](=O)[O-])cc1Cl)C(C)O)C(=O)NC(Cc1ccccc1)C(=O)Nc1ccc([N+](=O)[O-])cc1Cl (stereo not given in full)
- IC50 [1]: 2 µM

Structure (SMILES): CC1CCN(C(=O)N[C@H](C(=O)N[C@@H](Cc2ccccc2)C(=O)N[C@H](C(=O)N[C@@H](Cc2ccccc2)C(=O)Nc2ccc([N+](=O)[O-])cc2Cl)C(C)O)C(C)C)O1 (stereo not given in full) ({X1-CO}-VF[Thr(3ξ)]F-{NH(2-Cl-4-NO2-phenyl)})
- IC50 [1]: 5 µM
- Ki [2]: 1.61 µM

Structure (SMILES): O=C(N[C@@H](Cc1ccccc1)C(=O)Nc1ccc([N+](=O)[O-])cc1)c1ccccc1
- IC50 [1]: > 10 µM

Structure (SMILES): CC(C)[C@H](NC(=O)c1cccs1)C(=O)N[C@@H](Cc1ccccc1)C(=O)N[C@@H](Cc1ccccc1)C(=O)Nc1ccc([N+](=O)[O-])cc1Cl
- IC50 [1]: 5 µM
- Ki [2]: 4.3 µM

Structure (SMILES): CC(C)(C)OC(=O)N[C@@H](Cc1ccccc1)C(=O)Nc1ccc([N+](=O)[O-])cc1Cl
- IC50 [1]: > 50 µM

Structure (SMILES): CC(O)[C@H](NC(=O)[C@H](O)[C@@H](O)C(=O)N[C@H](C(=O)N[C@H](Cc1ccccc1)C(=O)Nc1ccc([N+](=O)[O-])cc1Cl)C(C)O)C(=O)N[C@@H](Cc1ccccc1)C(=O)Nc1ccc([N+](=O)[O-])cc1Cl (stereo not given in full)
- IC50 [1]: 2 µM
